Measured values as given in ChEMBL document CHEMBL1146556, “Acetophenone derivatives from Acronychia pedunculata” (J Nat Prod, 2003).

Key:
[1] = test system: Radical scavenging activity; experiment: Antioxidant activity assessed as DPPH radical scavenging activity after 30 mins; type: functional
How it was run: (§1)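 Radical scavenging was read as percent inhibition after a 30 min incubation.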

[2] = test system: Radical scavenging activity; experiment: Antioxidant activity assessed as DPPH radical scavenging activity at 500 uM after 30 mins; type: functional; how it was run: as §1
[3] = molecular target: T1, Tyrosinase (Homo sapiens) (UniProt P14679); experiment: Inhibition of tyrosinase at 500 uM
T1 sequence (whole entry): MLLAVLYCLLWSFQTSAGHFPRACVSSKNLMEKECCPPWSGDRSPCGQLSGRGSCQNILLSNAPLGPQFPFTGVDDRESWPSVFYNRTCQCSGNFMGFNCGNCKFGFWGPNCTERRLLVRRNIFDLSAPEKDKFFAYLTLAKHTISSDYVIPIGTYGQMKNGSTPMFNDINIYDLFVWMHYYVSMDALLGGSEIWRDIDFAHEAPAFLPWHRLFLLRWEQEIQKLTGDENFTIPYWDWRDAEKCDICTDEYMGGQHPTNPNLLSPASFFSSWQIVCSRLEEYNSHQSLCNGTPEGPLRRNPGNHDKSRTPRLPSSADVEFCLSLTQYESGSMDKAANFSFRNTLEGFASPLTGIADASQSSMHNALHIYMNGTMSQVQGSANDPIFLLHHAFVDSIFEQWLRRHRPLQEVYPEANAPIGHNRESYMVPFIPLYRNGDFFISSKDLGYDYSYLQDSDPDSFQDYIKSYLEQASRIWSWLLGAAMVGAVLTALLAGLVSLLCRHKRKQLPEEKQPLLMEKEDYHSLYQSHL

[4] = molecular target: T2, Tyrosinase (Homo sapiens, UniProt P14679); experiment: Inhibition of tyrosinase
T2 sequence (P14679 whole entry): T1 sequence (whole entry)

| IC50 [1] [µM] | inhibition [3] [%] | IC50 [4] [µM] | Molecule | inhibition [2] [%] |
| --- | --- | --- | --- | --- |
| 8.3 |  |  | VITAMIN E |  |
|  | 11.8 |  | COc1c(CC=C(C)C)c(O)c(C=O)c(O)c1C(C)=O | 3.1 |
|  | 16.8 |  | COc1c(CC=C(C)C)c(O)c(C(=O)CC(C)C)c(O)c1C(C)=O | 8.3 |
| 493 |  | 333 | COc1c(CC=C(C)C)c(O)c([C@H](CC(C)C)c2c(O)c(CC=C(C)C)c(O)c(C(C)=O)c2O)c(O)c1C(C)=O [ACROVESTONE] |  |
|  | 6.5 |  | COc1c(CC=C(C)C)c2c(c(O)c1C(C)=O)C[C@H](C(C)(C)O)O2 | 5.3 |
|  | 8.1 |  | C=C(C)C(O)Cc1c(O)cc(O)c(C(C)=O)c1OC (stereo not drawn) | 10.3 |
|  | 2.5 |  | COc1c(CC=C(C)C)c2c(c(O)c1C(C)=O)C=CC(C)(C)O2 | 2.9 |
